Data on seven compounds can be found in ChEMBL document CHEMBL3870302, “Computer-aided identification, synthesis and evaluation of substituted thienopyrimidines as novel inhibitors of HCV replication” (Eur J Med Chem, 2016).

A short description of data set [1]: Inhibition of Hepatitis C virus genotype 1b (con1) full length C-terminal His-tagged NS3 helicase expressed in Escherichia coli Rosette(DE3) assessed as inhibition of 5'-Cy5/3'-IAbRQ-labeled DNA unwinding activity by molecular beacon assay. On the set-up: species or system Hepatitis C virus (isolate Con1). The method, boiled down: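 Molecular beacon unwinding assay: 25 mM MOPS pH 6.5, 1.25 mM MgCl2, 5% DMSO, 5 µg/ml BSA, 0.01% Tween20, 0.05 mM DTT, 5 nM fluorescent DNA substrate, 12.5 nM NS3h, 1 mM ATP.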

Data set [2] can be described thus: Inhibition of Cy5-labeled dT15 DNA binding to Hepatitis C virus genotype 1b (con1) NS3 helicase DNA by fluorescence polarization assay. Further details: species or system Hepatitis C virus (isolate Con1). The essentials:
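Displacement of NS3h from a DNA oligonucleotide, 15 nM NS3h in 25 mM MOPS pH 7.5, 1.25 mM MgCl2, 0.0025 mg/ml BSA, 0.005% Tween20, 0.025 mM DTT.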
Background: Fluorescence polarisation rises when a labelled molecule tumbles more slowly, as on binding a larger partner.

The nature of data set [3]: Inhibition of protease domain lacking Hepatitis C virus genotype 1b (con1) C-terminal His-tagged NS3 helicase ATP hydrolysis activity using ATP as substrate preincubated followed by substrate addition measured after 15 mins in presence of poly U RNA by malachite green-based assay. On the set-up: species or system Hepatitis C virus (isolate Con1).
Data set [4] is described as follows: Selectivity index, ratio of CC50 for human HuH5.2 cells to EC50 for hepatitis C virus genotype 1b infected in human HuH5.2 cells. The data set is classed as toxicity, cell-based. The conditions noted are these: HuH5.2 cells, read-out: Ratio CC50/EC50. The method, boiled down: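 Ratio of CC50 (MTS metabolic read-out, 72 h) to EC50 (replicon luciferase read-out, 72 h), both measured in parallel on Huh 5-2 genotype 1b replicon cells.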

The test system of a further data set is Hepatitis C virus. Briefly: Antiviral activity against Hepatitis C virus genotype 1b infected in human HuH5.2 cells after 72 hrs by luciferase reporter gene assay. The data set is classed as functional, cell-based, Hepacivirus hominis. Conditions: Hepatitis C virus, genotype 1b, Huh-5-2, 72 h. The essentials:
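Huh 5-2 cells with genotype 1b I389luc-ubi-neo/NS3-3'/5.1 subgenomic replicon, seeded 6 500 cells/well in DMEM/10% FCS without Geneticin, overnight 37 °C. Compound (DMSO stock diluted in medium) in 1:5 four-step or 1:2 eight-step series, 72 h. Cells PBS-washed, lysed 5 min, luciferase luminescence read, converted to % untreated control; EC50 from dose-response curve, mean of ≥2 independent experiments.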
In general terms: A reporter such as luciferase makes a cellular process visible.

Data set [5] is described as follows: Cytotoxicity against human HuH5.2 cells assessed as reduction in metabolic activity after 72 hrs by MTS assay. Conditions: HuH5.2 cells. It is filed as toxicity, cell-based, Huh-5-2. The essentials: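 Run in parallel with the replicon assay: Huh 5-2 replicon cells, 6 500 cells/well, compound series for 72 h at 37 °C, 5% CO2. Medium then replaced with 5% MTS in phenol red-free medium for 1.5 h. Absorbance at 498 nm expressed as % untreated cells; CC50 from dose-response curve as 50% reduction in metabolic activity, mean of ≥2 experiments.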
A general note: Tetrazolium dyes change colour on reduction, which living cells bring about.

Data set [6] is described as follows: Inhibition of protease domain lacking Hepatitis C virus genotype 1b (con1) C-terminal His-tagged NS3 helicase ATP hydrolysis activity using ATP as substrate preincubated followed by substrate addition measured after 15 mins in absence of poly U RNA by malachite green-based assay. On the set-up: species or system Hepatitis C virus (isolate Con1).

The term IC50 denotes the concentration at which inhibition is half-maximal. By EC50 is commonly meant the concentration needed to bring the measured effect to its halfway point. Read a low EC50 as an effect from little substance. As usually defined, the EC90 is the point of the concentration-response curve where the effect stands at 90%. Low readings indicate an effect from little substance, high ones a need for much substance. As usually defined, the CC50 is the concentration that lowers cell viability or growth by half. For the compound `O=C(NNc1ncnc2sc3ccccc3c12)c1cnccn1`, the IC50 in data set [1] is over 1000 µM; in data set [2] it was 949 µM; in data set [3] it was over 1000 µM. Besides, the selectivity ratio in data set [4] came to 18.5. The compound further showed an EC50 in the data set with Hepatitis C virus of 0.0723 µM. In the data set with Hepatitis C virus, this compound gave an EC90 of 0.192 µM. The CC50 at 72 h in data set [5] came out at 1.34 µM.

Regarding `C/C(=N\Nc1ncnc2sc3c(c12)CCCC3)c1ccccc1O`, the IC50 in data set [1] is over 1000 µM; in data set [2], over 1000 µM; in data set [6] it was 760 µM; in data set [3], 780 µM. For the same compound, in data set [4], the selectivity ratio amounted to 59.2. For the same compound, the EC50 in the data set on Hepatitis C virus was found to be 2.6 µM. The EC90 with Hepatitis C virus turned out to be 20.1 µM. Further, the CC50 at 72 h in data set [5] stood at 154 µM.

On to `O=S(=O)(NNc1ncnc2sc3c(c12)CCCC3)c1ccccn1`, for which the IC50 in data set [1] was over 1000 µM; in data set [2], 675 µM; in data set [3], over 1000 µM. Also, the selectivity ratio in data set [4] was 3.4. Further, the response in the data set on Hepatitis C virus was half-maximal at 42.9 µM (EC50). In the data set on Hepatitis C virus, this compound had an EC90 of 83.2 µM. Further, the CC50 at 72 h in data set [5] was 145 µM.

As for `O=C(NNc1ncnc2sc3c(c12)CCC3)c1ccccc1O`, the IC50 was 250 µM in data set [1], over 1000 µM in data set [2], over 1000 µM in data set [6] and 333 µM in data set [3]. Further, the selectivity ratio in data set [4] was 538. Moreover, in the data set with Hepatitis C virus, the EC50 was found to be 0.221 µM. For the same compound, in the data set on Hepatitis C virus, the EC90 came out at 0.352 µM. In addition, the CC50 at 72 h in data set [5] was found to be 119 µM.

As to `Cc1ccc2nc(-c3ccc4nc(-c5ccc(N)cc5)sc4c3)sc2c1S(=O)(=O)O`, the IC50 in data set [1] was 10 µM; in data set [2], 46 µM; in data set [6], over 200 µM; in data set [3], 40 µM.

As for `C/C(=N\Nc1ncnc2sc3ccccc3c12)c1ccccc1O`, the IC50 in data set [1] is over 1000 µM; in data set [2], 827 µM; in data set [3] it was over 1000 µM. Further, the selectivity ratio in data set [4] was determined as 134. In the data set with Hepatitis C virus, this compound had an EC50 of 0.0861 µM. This compound gave an EC90 with Hepatitis C virus of 0.421 µM. Also, the CC50 at 72 h in data set [5] is 11.5 µM.

With `O=C(O)C1=CC(=C(c2ccc(O)c(C(=O)O)c2)c2ccc(O)c(C(=O)O)c2)C=CC1=O` [AURINTRICARBOXYLIC ACID], the IC50 in data set [1] is 0.3 µM; in data set [2], 2 µM; in data set [6], 3.3 µM; in data set [3], 5.1 µM.
